# Measured values as given in ChEMBL document CHEMBL1148550, “4-Phenyl-4-[1H-imidazol-2-yl]-piperidine derivatives, a novel class of selective delta-opioid agonists” (Bioorg Med Chem Lett, 2006).
# Molecular target: Mu-type opioid receptor (Homo sapiens, UniProt P35372)
# Experiment: Displacement of [3H]DAMGO from cloned human mu opioid receptor
# How it was run: (§1)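 Radioligand competition binding at cloned human receptors: [³H]DAMGO for mu, [³H]DPDPE for delta, [³H]U69593 for kappa. Ki is the concentration giving half-maximal inhibition of tracer binding.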
# Mu-type opioid receptor, sequence (P35372 whole entry): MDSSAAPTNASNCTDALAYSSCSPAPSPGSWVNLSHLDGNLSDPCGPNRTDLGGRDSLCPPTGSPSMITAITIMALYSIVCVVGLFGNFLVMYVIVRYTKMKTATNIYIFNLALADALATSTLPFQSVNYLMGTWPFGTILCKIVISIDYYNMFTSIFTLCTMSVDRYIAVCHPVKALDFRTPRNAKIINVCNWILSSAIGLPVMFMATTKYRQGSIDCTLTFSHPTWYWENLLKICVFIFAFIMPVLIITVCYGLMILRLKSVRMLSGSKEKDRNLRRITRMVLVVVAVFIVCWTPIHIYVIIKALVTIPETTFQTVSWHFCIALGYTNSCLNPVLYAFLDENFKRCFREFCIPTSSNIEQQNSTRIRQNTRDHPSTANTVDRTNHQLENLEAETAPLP
row,Structure (SMILES),Ki
1,O=C(Nc1ccccc1)N1CCC(c2ccccc2)(c2ncc[nH]2)CC1,> 465 nM
2,COc1ccccc1NC(=O)N1CCC(c2ccccc2)(c2nccn2Cc2ccccc2)CC1,> 4650 nM
3,COc1ccc(NC(=O)N2CCC(c3ccccc3)(c3nccn3Cc3ccccc3)CC2)cc1,> 465 nM
4,O=C(Nc1ccccc1)N1CCC(c2ccccc2)(c2nccn2Cc2cccc(F)c2)CC1,> 4650 nM
5,O=C(Nc1ccccc1)N1CCC(c2ccccc2)(c2nccn2Cc2ccccc2)CC1,> 465 nM
6,O=C(Nc1ccccc1)N1CCC(c2ccccc2)(c2nccn2Cc2ccccn2)CC1,1420 nM
7,O=C(Nc1ccccc1)N1CCC(c2ccccc2)(c2nccn2Cc2ccccc2F)CC1,428 nM
8,c1ccc(Cn2ccnc2C2(c3ccccc3)CCN(c3nc4ccccc4s3)CC2)cc1,> 4650 nM
9,Cn1c(N2CCC(c3ccccc3)(c3nccn3Cc3ccccc3)CC2)nc2ccccc21,235 nM
10,CN(C(=O)N1CCC(c2ccccc2)(c2nccn2Cc2ccccc2)CC1)c1ccccc1,> 4650 nM
11,CS(=O)(=O)N1CCC(c2ccccc2)(c2nccn2Cc2ccccc2)CC1,> 4650 nM
12,O=S(=O)(Nc1ccccc1)N1CCC(c2ccccc2)(c2nccn2Cc2ccccc2)CC1,980 nM
13,CC(c1ccccc1)n1ccnc1C1(c2ccccc2)CCN(C(=O)Nc2ccccc2)CC1 (configuration not stated),497 nM
14,CCNC(=O)N1CCC(c2ccccc2)(c2nccn2Cc2ccccc2)CC1,> 4650 nM
15,O=C(Nc1ccccc1)N1CCC(c2ccccc2)(c2nccn2C(=O)c2ccccc2)CC1,> 4650 nM
16,c1ccc(Cn2ccnc2C2(c3ccccc3)CCN(c3ncccn3)CC2)cc1,> 4650 nM
17,O=C(Nc1ccccc1F)N1CCC(c2ccccc2)(c2nccn2Cc2ccccc2)CC1,2520 nM
18,O=C(Nc1ccc(F)cc1)N1CCC(c2ccccc2)(c2nccn2Cc2ccccc2)CC1,1210 nM
19,c1ccc(Cn2ccnc2C2(c3ccccc3)CCN(c3nccs3)CC2)cc1,> 4650 nM
20,NS(=O)(=O)N1CCC(c2ccccc2)(c2nccn2Cc2ccccc2)CC1,> 4650 nM
21,COc1cccc(NC(=O)N2CCC(c3ccccc3)(c3nccn3Cc3ccccc3)CC2)c1,1380 nM
22,CN1CCN(C(=O)N2CCC(c3ccccc3)(c3nccn3Cc3ccccc3)CC2)CC1,> 4650 nM
23,COc1cccc(Cn2ccnc2C2(c3ccccc3)CCN(C(=O)Nc3ccccc3)CC2)c1,3250 nM
24,O=C(Nc1ccccc1)N1CCC(c2ccccc2)(c2nccn2Cc2ccc(F)cc2)CC1,> 4650 nM
25,NC(=O)N1CCC(c2ccccc2)(c2nccn2Cc2ccccc2)CC1,> 4650 nM
26,O=C(Nc1cccc(F)c1)N1CCC(c2ccccc2)(c2nccn2Cc2ccccc2)CC1,> 4650 nM

# Molecular target: Opioid receptors; mu & delta (Homo sapiens) (UniProt P41143+P35372)
# Sequence (P35372 whole entry, looked up): as the sequence (P35372 whole entry) above
# Sequence (P41143 whole entry, looked up): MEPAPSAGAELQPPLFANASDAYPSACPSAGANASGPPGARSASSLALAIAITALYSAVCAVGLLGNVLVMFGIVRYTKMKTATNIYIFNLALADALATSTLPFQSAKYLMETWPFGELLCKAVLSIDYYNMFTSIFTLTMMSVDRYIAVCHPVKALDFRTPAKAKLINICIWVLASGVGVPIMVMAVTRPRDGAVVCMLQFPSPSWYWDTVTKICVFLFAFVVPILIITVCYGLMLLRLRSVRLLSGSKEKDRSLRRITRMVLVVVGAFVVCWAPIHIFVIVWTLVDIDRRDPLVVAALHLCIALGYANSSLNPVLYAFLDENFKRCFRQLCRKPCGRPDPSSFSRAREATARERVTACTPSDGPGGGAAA
# Experiment: Selectivity for cloned human mu opioid receptor over delta opioid receptor
# Format: protein assay
row,Structure (SMILES),Ratio Ki
1,COc1ccc(NC(=O)N2CCC(c3ccccc3)(c3nccn3Cc3ccccc3)CC2)cc1,> 10
2,O=C(Nc1ccccc1)N1CCC(c2ccccc2)(c2nccn2Cc2cccc(F)c2)CC1,> 36
3,O=C(Nc1ccccc1)N1CCC(c2ccccc2)(c2nccn2Cc2ccccc2)CC1,> 5.7
4,O=C(Nc1ccccc1)N1CCC(c2ccccc2)(c2nccn2Cc2ccccn2)CC1,0.46
5,c1ccc(Cn2ccnc2C2(c3ccccc3)CCN(c3nc4ccccc4s3)CC2)cc1,> 63
6,Cn1c(N2CCC(c3ccccc3)(c3nccn3Cc3ccccc3)CC2)nc2ccccc21,1.7
7,CS(=O)(=O)N1CCC(c2ccccc2)(c2nccn2Cc2ccccc2)CC1,> 101
8,O=C(Nc1ccccc1)N1CCC(c2ccccc2)(c2nccn2C(=O)c2ccccc2)CC1,> 1.2
9,c1ccc(Cn2ccnc2C2(c3ccccc3)CCN(c3ncccn3)CC2)cc1,> 258
10,O=C(Nc1ccc(F)cc1)N1CCC(c2ccccc2)(c2nccn2Cc2ccccc2)CC1,12
11,c1ccc(Cn2ccnc2C2(c3ccccc3)CCN(c3nccs3)CC2)cc1,> 58
12,NS(=O)(=O)N1CCC(c2ccccc2)(c2nccn2Cc2ccccc2)CC1,> 44
13,CN1CCN(C(=O)N2CCC(c3ccccc3)(c3nccn3Cc3ccccc3)CC2)CC1,> 29
14,COc1cccc(Cn2ccnc2C2(c3ccccc3)CCN(C(=O)Nc3ccccc3)CC2)c1,15
15,O=C(Nc1ccccc1)N1CCC(c2ccccc2)(c2nccn2Cc2ccc(F)cc2)CC1,> 23
16,NC(=O)N1CCC(c2ccccc2)(c2nccn2Cc2ccccc2)CC1,> 51

# Molecular target: Opioid receptors; delta & kappa (Homo sapiens) (UniProt P41145+P41143)
# Sequence (P41143 whole entry, looked up): as above
# Sequence (P41145 whole entry, looked up): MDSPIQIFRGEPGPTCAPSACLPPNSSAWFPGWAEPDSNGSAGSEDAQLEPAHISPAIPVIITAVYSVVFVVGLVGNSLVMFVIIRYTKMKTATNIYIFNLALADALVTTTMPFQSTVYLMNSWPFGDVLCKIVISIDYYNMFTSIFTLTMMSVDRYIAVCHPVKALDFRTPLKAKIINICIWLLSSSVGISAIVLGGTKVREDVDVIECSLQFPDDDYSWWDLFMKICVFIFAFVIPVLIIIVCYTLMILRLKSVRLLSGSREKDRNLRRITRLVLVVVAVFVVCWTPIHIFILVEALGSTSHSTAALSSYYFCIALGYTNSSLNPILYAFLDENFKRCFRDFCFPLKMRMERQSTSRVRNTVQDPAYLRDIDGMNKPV
# Experiment: Selectivity for cloned human kappa opioid receptor over delta opioid receptor
# Format: protein assay
row,Structure (SMILES),Ratio Ki
1,O=C(Nc1ccccc1)N1CCC(c2ccccc2)(c2nccn2Cc2cccc(F)c2)CC1,15
2,O=C(Nc1ccccc1)N1CCC(c2ccccc2)(c2nccn2Cc2ccccc2)CC1,1.6
3,O=C(Nc1ccccc1)N1CCC(c2ccccc2)(c2nccn2Cc2ccccn2)CC1,0.015
4,Cn1c(N2CCC(c3ccccc3)(c3nccn3Cc3ccccc3)CC2)nc2ccccc21,0.29
5,CS(=O)(=O)N1CCC(c2ccccc2)(c2nccn2Cc2ccccc2)CC1,44
6,O=C(Nc1ccccc1)N1CCC(c2ccccc2)(c2nccn2C(=O)c2ccccc2)CC1,0.32
7,c1ccc(Cn2ccnc2C2(c3ccccc3)CCN(c3ncccn3)CC2)cc1,28
8,O=C(Nc1ccc(F)cc1)N1CCC(c2ccccc2)(c2nccn2Cc2ccccc2)CC1,1.5
9,c1ccc(Cn2ccnc2C2(c3ccccc3)CCN(c3nccs3)CC2)cc1,32
10,NS(=O)(=O)N1CCC(c2ccccc2)(c2nccn2Cc2ccccc2)CC1,> 44
11,CN1CCN(C(=O)N2CCC(c3ccccc3)(c3nccn3Cc3ccccc3)CC2)CC1,5.3
12,COc1cccc(Cn2ccnc2C2(c3ccccc3)CCN(C(=O)Nc3ccccc3)CC2)c1,9
13,O=C(Nc1ccccc1)N1CCC(c2ccccc2)(c2nccn2Cc2ccc(F)cc2)CC1,11
14,NC(=O)N1CCC(c2ccccc2)(c2nccn2Cc2ccccc2)CC1,3.4

# Molecular target: T1, Delta-type opioid receptor (Homo sapiens, UniProt P41143)
# T1 sequence (P41143 whole entry): as the sequence (P41143 whole entry, looked up) above
# Experiment: Displacement of [3H]DPDPE from cloned human delta opioid receptor
# How it was run: as §1
row,Structure (SMILES),Ki
1,O=C(Nc1ccccc1)N1CCC(c2ccccc2)(c2ncc[nH]2)CC1,> 465 nM
2,COc1ccc(NC(=O)N2CCC(c3ccccc3)(c3nccn3Cc3ccccc3)CC2)cc1,44 nM
3,O=C(Nc1ccccc1)N1CCC(c2ccccc2)(c2nccn2Cc2cccc(F)c2)CC1,128 nM
4,O=C(Nc1ccccc1)N1CCC(c2ccccc2)(c2nccn2Cc2ccccc2)CC1,81 nM
5,O=C(Nc1ccccc1)N1CCC(c2ccccc2)(c2nccn2Cc2ccccn2)CC1,3070 nM
6,c1ccc(Cn2ccnc2C2(c3ccccc3)CCN(c3nc4ccccc4s3)CC2)cc1,73 nM
7,Cn1c(N2CCC(c3ccccc3)(c3nccn3Cc3ccccc3)CC2)nc2ccccc21,138 nM
8,CS(=O)(=O)N1CCC(c2ccccc2)(c2nccn2Cc2ccccc2)CC1,46 nM
9,O=S(=O)(Nc1ccccc1)N1CCC(c2ccccc2)(c2nccn2Cc2ccccc2)CC1,3.2 nM
10,O=C(Nc1ccccc1)N1CCC(c2ccccc2)(c2nccn2C(=O)c2ccccc2)CC1,3700 nM
11,c1ccc(Cn2ccnc2C2(c3ccccc3)CCN(c3ncccn3)CC2)cc1,18 nM
12,O=C(Nc1ccc(F)cc1)N1CCC(c2ccccc2)(c2nccn2Cc2ccccc2)CC1,97 nM
13,c1ccc(Cn2ccnc2C2(c3ccccc3)CCN(c3nccs3)CC2)cc1,79 nM
14,NS(=O)(=O)N1CCC(c2ccccc2)(c2nccn2Cc2ccccc2)CC1,106 nM
15,CN1CCN(C(=O)N2CCC(c3ccccc3)(c3nccn3Cc3ccccc3)CC2)CC1,161 nM
16,COc1cccc(Cn2ccnc2C2(c3ccccc3)CCN(C(=O)Nc3ccccc3)CC2)c1,217 nM
17,O=C(Nc1ccccc1)N1CCC(c2ccccc2)(c2nccn2Cc2ccc(F)cc2)CC1,203 nM
18,NC(=O)N1CCC(c2ccccc2)(c2nccn2Cc2ccccc2)CC1,99 nM

# Molecular target: Kappa-type opioid receptor (Homo sapiens, UniProt P41145)
# Sequence (P41145 whole entry): as the sequence (P41145 whole entry, looked up) above
# Experiment: Displacement of [3H]U-69593 from cloned human kappa opioid receptor
# How it was run: as §1
row,Structure (SMILES),Ki
1,O=C(Nc1ccccc1)N1CCC(c2ccccc2)(c2ncc[nH]2)CC1,> 4650 nM
2,COc1ccccc1NC(=O)N1CCC(c2ccccc2)(c2nccn2Cc2ccccc2)CC1,782 nM
3,O=C(Nc1ccccc1)N1CCC(c2ccccc2)(c2nccn2Cc2cccc(F)c2)CC1,1880 nM
4,O=C(Nc1ccccc1)N1CCC(c2ccccc2)(c2nccn2Cc2ccccc2)CC1,126 nM
5,O=C(Nc1ccccc1)N1CCC(c2ccccc2)(c2nccn2Cc2ccccn2)CC1,46 nM
6,O=C(Nc1ccccc1)N1CCC(c2ccccc2)(c2nccn2Cc2ccccc2F)CC1,116 nM
7,Cn1c(N2CCC(c3ccccc3)(c3nccn3Cc3ccccc3)CC2)nc2ccccc21,40 nM
8,CN(C(=O)N1CCC(c2ccccc2)(c2nccn2Cc2ccccc2)CC1)c1ccccc1,397 nM
9,CS(=O)(=O)N1CCC(c2ccccc2)(c2nccn2Cc2ccccc2)CC1,2010 nM
10,CC(c1ccccc1)n1ccnc1C1(c2ccccc2)CCN(C(=O)Nc2ccccc2)CC1 (configuration not stated),> 465 nM
11,CCNC(=O)N1CCC(c2ccccc2)(c2nccn2Cc2ccccc2)CC1,242 nM
12,O=C(Nc1ccccc1)N1CCC(c2ccccc2)(c2nccn2C(=O)c2ccccc2)CC1,1190 nM
13,c1ccc(Cn2ccnc2C2(c3ccccc3)CCN(c3ncccn3)CC2)cc1,505 nM
14,O=C(Nc1ccccc1F)N1CCC(c2ccccc2)(c2nccn2Cc2ccccc2)CC1,318 nM
15,O=C(Nc1ccc(F)cc1)N1CCC(c2ccccc2)(c2nccn2Cc2ccccc2)CC1,148 nM
16,c1ccc(Cn2ccnc2C2(c3ccccc3)CCN(c3nccs3)CC2)cc1,2530 nM
17,NS(=O)(=O)N1CCC(c2ccccc2)(c2nccn2Cc2ccccc2)CC1,> 4650 nM
18,COc1cccc(NC(=O)N2CCC(c3ccccc3)(c3nccn3Cc3ccccc3)CC2)c1,152 nM
19,CN1CCN(C(=O)N2CCC(c3ccccc3)(c3nccn3Cc3ccccc3)CC2)CC1,858 nM
20,COc1cccc(Cn2ccnc2C2(c3ccccc3)CCN(C(=O)Nc3ccccc3)CC2)c1,2060 nM
21,O=C(Nc1ccccc1)N1CCC(c2ccccc2)(c2nccn2Cc2ccc(F)cc2)CC1,2160 nM
22,NC(=O)N1CCC(c2ccccc2)(c2nccn2Cc2ccccc2)CC1,334 nM
23,O=C(Nc1cccc(F)c1)N1CCC(c2ccccc2)(c2nccn2Cc2ccccc2)CC1,> 4650 nM

# Molecular target: T1, Delta-type opioid receptor
# Experiment: Agonist potency assessed by [35S]GTP-gammaS binding assay in C6 Glioma cells expressing cloned human delta opioid receptor
# Format: functional, cell-based
# How it was run: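 Membranes expressing human δ-opioid receptors; agonism read as percent stimulation of [³⁵S]GTPγS binding against log molar ligand concentration. pEC₅₀ derived from three-parameter logistic curve fits.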
row,Structure (SMILES),EC50
1,O=C(Nc1ccccc1)N1CCC(c2ccccc2)(c2nccn2Cc2ccccc2)CC1,1480 nM
2,c1ccc(Cn2ccnc2C2(c3ccccc3)CCN(c3nc4ccccc4s3)CC2)cc1,26 nM
3,O=S(=O)(Nc1ccccc1)N1CCC(c2ccccc2)(c2nccn2Cc2ccccc2)CC1,832 nM
4,c1ccc(Cn2ccnc2C2(c3ccccc3)CCN(c3ncccn3)CC2)cc1,14 nM
5,c1ccc(Cn2ccnc2C2(c3ccccc3)CCN(c3nccs3)CC2)cc1,98 nM
